What was measured:
UACC-62 = experiment: Growth inhibition of human UACC62 cells after 48 hrs by sulforhodamine B assay; format: functional; conditions: UACC-62, 48 h
Method in brief: (§1)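 NCI 60-cell panel five-dose assay. GI50, TGI and LC50 are derived from log concentration versus % growth inhibition curves. Cell lines insensitive at the top concentration are given a ">" prefix.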

Malme-3M = experiment: Growth inhibition of human MALME-3M cells after 48 hrs by sulforhodamine B assay; format: functional
Method in brief: (§2)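 GI50, TGI and LC50 were derived from log concentration versus % growth inhibition curves for each cell line. GI50 is the concentration giving a 50% decrease in net cell growth. Insensitive lines are reported as greater than the highest concentration.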

OVCAR-4 = experiment: Cytotoxicity against human OVCAR4 cells after 48 hrs by sulforhodamine B assay; format: functional; conditions: OVCAR-4, 48 h, read-out: LC50 (the source's name)
Method in brief: (§3)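 NCI 60 human tumour cell line panel run to the NCI protocol. GI50, TGI and LC50 come from log concentration vs % growth inhibition curves for each cell line. Lines insensitive at the top concentration are reported with ">".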

SF-295 = experiment: Growth inhibition of human SF295 cells after 48 hrs by sulforhodamine B assay; format: functional; conditions: SF-295, 48 h; method in brief: as §2
MDA-MB-231 [1] = experiment: Cytotoxicity against human MDA-MB-231 cells after 48 hrs by sulforhodamine B assay; format: functional; conditions: MDA-MB-231, 48 h, read-out: LC50 (the source's name); method in brief: as §3
OVCAR-3 [2] = experiment: Growth inhibition of human OVCAR3 cells after 48 hrs by sulforhodamine B assay; format: functional; conditions: OVCAR-3, 48 h; method in brief: as §2
[3] = Antibacterial activity against Pseudomonas antimicrobica assessed as zone of inhibition at 5 uL and 32 degC after 36 hrs by disk diffusion method; format: functional, Burkholderia gladioli
Method in brief: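 Disc diffusion on AC agar, each strain spread evenly over the medium; test compounds given as 1% (w/v) DMSO solutions. Plates covered and incubated 36 h at 32 °C, then the diameter of the zone of inhibited growth measured in mm. Tetracycline served as antibacterial reference.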

M14 = experiment: Growth inhibition of human M14 cells after 48 hrs by sulforhodamine B assay; format: functional; conditions: M14, 48 h
Method in brief: (§4)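 From log concentration versus % growth curves, GI50 (50% decrease in net growth), TGI (total growth inhibition) and LC50 (net 50% loss of initial cells) are derived for each line.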

OVCAR-3 [4] = experiment: Cytotoxicity against human OVCAR3 cells after 48 hrs by sulforhodamine B assay; format: functional; conditions: OVCAR-3, 48 h, read-out: LC50 (the source's name); method in brief: as §3
UACC-257 = experiment: Cytotoxicity against human UACC257 cells after 48 hrs by sulforhodamine B assay; format: functional; conditions: UACC-257, 48 h, read-out: LC50 (the source's name)
HT-29 [5] = experiment: Cytotoxicity against human HT-29 cells after 48 hrs by sulforhodamine B assay; format: functional; conditions: HT-29, 48 h, read-out: LC50 (the source's name); method in brief: as §3
SN12C = experiment: Cytotoxicity against human SN12C cells after 48 hrs by sulforhodamine B assay; format: functional; conditions: read-out: LC50 (the source's name); method in brief: as §3
MDA-MB-231 [6] = experiment: Growth inhibition of human MDA-MB-231 cells after 48 hrs by sulforhodamine B assay; format: functional; conditions: MDA-MB-231, 48 h; method in brief: as §2
OVCAR-8 = experiment: Growth inhibition of human OVCAR8 cells after 48 hrs by sulforhodamine B assay; format: functional; conditions: OVCAR-8, 48 h; method in brief: as §2
HOP-92 = experiment: Growth inhibition of human HOP92 cells after 48 hrs by sulforhodamine B assay; format: functional; conditions: HOP-92, 48 h; method in brief: as §4
COLO 205 = experiment: Growth inhibition of human COLO205 cells after 48 hrs by sulforhodamine B assay; format: functional; conditions: COLO 205, 48 h; method in brief: as §4
HT-29 [7] = experiment: Growth inhibition of human HT-29 cells after 48 hrs by sulforhodamine B assay; format: functional; conditions: HT-29, 48 h; method in brief: as §4
MOLT-4 = experiment: Growth inhibition of human MOLT4 cells after 48 hrs by sulforhodamine B assay; format: functional; conditions: MOLT-4, 48 h; method in brief: as §2
SK-MEL-2 = experiment: Cytotoxicity against human SK-MEL-2 cells after 48 hrs by sulforhodamine B assay; format: functional; conditions: SK-MEL-2, 48 h, read-out: LC50 (the source's name); method in brief: as §3
MDA-MB-435 = experiment: Growth inhibition of human MDA-MB-435 cells after 48 hrs by sulforhodamine B assay; format: functional; conditions: MDA-MB-435, 48 h; method in brief: as §2
[8] = Growth inhibition of human Hs 578T cells after 48 hrs by sulforhodamine B assay; format: functional; method in brief: as §4
SW-620 = experiment: Cytotoxicity against human SW620 cells after 48 hrs by sulforhodamine B assay; format: functional; conditions: SW-620, 48 h, read-out: LC50 (the source's name)
NCI-H522 = experiment: Growth inhibition of human NCI-H522 cells after 48 hrs by sulforhodamine B assay; format: functional; conditions: NCI-H522, 48 h; method in brief: as §2
OVCAR-5 = experiment: Growth inhibition of human OVCAR5 cells after 48 hrs by sulforhodamine B assay; format: functional; conditions: OVCAR-5, 48 h; method in brief: as §2
SK-OV-3 = experiment: Cytotoxicity against human SKOV3 cells after 48 hrs by sulforhodamine B assay; format: functional; conditions: SK-OV-3, 48 h, read-out: LC50 (the source's name); method in brief: as §3
[9] = Cytotoxicity against human Hs 578T cells after 48 hrs by sulforhodamine B assay; format: functional; conditions: read-out: LC50 (the source's name); method in brief: as §3
K562 = experiment: Cytotoxicity against human K562 cells after 48 hrs by sulforhodamine B assay; format: functional; conditions: K562, 48 h, read-out: LC50 (the source's name); method in brief: as §3
ACHN = experiment: Growth inhibition of human ACHN cells after 48 hrs by sulforhodamine B assay; format: functional; method in brief: as §4
HCC 2998 = experiment: Cytotoxicity against human HCC2998 cells after 48 hrs by sulforhodamine B assay; format: functional; conditions: HCC 2998, 48 h, read-out: LC50 (the source's name); method in brief: as §3
RPMI-8226 = experiment: Growth inhibition of human RPMI8226 cells after 48 hrs by sulforhodamine B assay; format: functional; conditions: RPMI-8226, 48 h; method in brief: as §2
A498 = experiment: Growth inhibition of human A498 cells after 48 hrs by sulforhodamine B assay; format: functional; conditions: A498, 48 h; method in brief: as §4
T47D = experiment: Growth inhibition of human T47D cells after 48 hrs by sulforhodamine B assay; format: functional; method in brief: as §1
SF-268 = experiment: Cytotoxicity against human SF268 cells after 48 hrs by sulforhodamine B assay; format: functional; conditions: SF-268, 48 h, read-out: LC50 (the source's name); method in brief: as §3
HL-60(TB) = experiment: Growth inhibition of human HL-60(TB) cells after 48 hrs by sulforhodamine B assay; format: functional; conditions: HL-60, 48 h
MCF7 = experiment: Growth inhibition of human MCF7 cells after 48 hrs by sulforhodamine B assay; format: functional; conditions: MCF7, 48 h; method in brief: as §2

## CC(C)CCC[C@@H](C)[C@H]1CC[C@H]2C3=CCn4c(=O)ccc(=O)n4[C@@H]3CC[C@]12C
UACC-62
  GI50: 544 nM
  TGI: 1950 nM
Malme-3M
  GI50: 1440 nM
  TGI: 3030 nM
OVCAR-4
  CC50: 5630 nM
SF-295
  GI50: 110 nM
  TGI: 627 nM
MDA-MB-231 [1]
  CC50: 6250 nM
OVCAR-3 [2]
  GI50: 861 nM
  TGI: 2110 nM
[3]
  diameter of the inhibition zone (DIZ): 8 mm
M14
  GI50: 285 nM
  TGI: 1010 nM
OVCAR-3 [4]
  CC50: 4780 nM
UACC-257
  CC50: 4320 nM
HT-29 [5]
  CC50: 5510 nM
SN12C
  CC50: 5280 nM
MDA-MB-231 [6]
  GI50: 1040 nM
  TGI: 2540 nM
OVCAR-8
  GI50: 317 nM
  TGI: 1580 nM
HOP-92
  GI50: 175 nM
  TGI: 1030 nM
COLO 205
  GI50: 255 nM
  TGI: 623 nM
HT-29 [7]
  GI50: 616 nM
  TGI: 2070 nM
MOLT-4
  GI50: 545 nM
  TGI: 4130 nM
SK-MEL-2
  CC50: 3390 nM
MDA-MB-435
  GI50: 354 nM
  TGI: 1780 nM
[8]
  GI50: 1800 nM
  TGI: 4790 nM
SW-620
  CC50: 5330 nM
NCI-H522
  GI50: 175 nM
  TGI: 459 nM
OVCAR-5
  GI50: 1050 nM
  TGI: 2870 nM
SK-OV-3
  CC50: 5470 nM
[9]
  CC50: > 100000 nM
K562
  CC50: > 100000 nM
ACHN
  GI50: 1040 nM
  TGI: 2320 nM
HCC 2998
  CC50: 4990 nM
RPMI-8226
  GI50: 181 nM
  TGI: 601 nM
A498
  GI50: 1060 nM
  TGI: 2270 nM
T47D
  GI50: 255 nM
  TGI: 1620 nM
SF-268
  CC50: 5700 nM
HL-60(TB)
  GI50: 113 nM
  TGI: 490 nM
MCF7
  GI50: 285 nM
  TGI: 1240 nM

## CC(C)CCC[C@@H](C)[C@H]1CC[C@H]2[C@@H]3CCN4C(=O)CCC(=O)N4[C@@H]3CC[C@]12C
[3]
  diameter of the inhibition zone (DIZ): 12 mm

## CC(C)CCC[C@@H](C)[C@H]1CC[C@H]2C3=CC[C@@H]4C(=O)C=CC(=O)[C@@H]4[C@@H]3CC[C@]12C
UACC-62
  GI50: 752 nM
  TGI: > 100000 nM
Malme-3M
  GI50: 399 nM
  TGI: 2000 nM
OVCAR-4
  CC50: > 2650 nM
SF-295
  GI50: 141 nM
  TGI: 539 nM
MDA-MB-231 [1]
  CC50: > 100000 nM
OVCAR-3 [2]
  GI50: 502 nM
  TGI: > 100000 nM
M14
  GI50: 299 nM
OVCAR-3 [4]
  CC50: > 100000 nM
UACC-257
  CC50: > 100000 nM
HT-29 [5]
  CC50: > 100000 nM
SN12C
  CC50: > 100000 nM
MDA-MB-231 [6]
  GI50: 343 nM
  TGI: 1760 nM
OVCAR-8
  GI50: 58 nM
  TGI: 1180 nM
HOP-92
  GI50: 28 nM
  TGI: 86 nM
COLO 205
  GI50: 80 nM
  TGI: 220 nM
HT-29 [7]
  GI50: 839 nM
  TGI: > 100000 nM
MOLT-4
  GI50: 312 nM
  TGI: > 100000 nM
SK-MEL-2
  CC50: > 100000 nM
MDA-MB-435
  GI50: 229 nM
  TGI: 997 nM
[8]
  GI50: 817 nM
  TGI: > 100000 nM
SW-620
  CC50: > 100000 nM
NCI-H522
  GI50: 803 nM
  TGI: > 100000 nM
OVCAR-5
  GI50: 212 nM
  TGI: > 100000 nM
SK-OV-3
  CC50: > 100000 nM
[9]
  CC50: > 100000 nM
K562
  CC50: > 100000 nM
ACHN
  GI50: 162 nM
  TGI: 1350 nM
HCC 2998
  CC50: > 100000 nM
RPMI-8226
  GI50: 107 nM
  TGI: 2230 nM
A498
  GI50: 384 nM
  TGI: 1120 nM
T47D
  GI50: 337 nM
  TGI: > 100000 nM
SF-268
  CC50: > 100000 nM
HL-60(TB)
  GI50: 153 nM
MCF7
  GI50: 112 nM
  TGI: 757 nM

Source: ChEMBL document CHEMBL1806372, “Cytotoxic ring A-modified steroid analogues derived from Grundmann's ketone” (Eur J Med Chem, 2011)
